High-throughput results from PubChem.
Only some compounds are listed: those with a hit (about 1.6% of all), similar ones and a draw of the others.
FLuc act counter – firefly luciferase counter-screen for stimulation assays; activation factor at 10 µM; 200,000 tested, under 10 active; P08659; ATPlite luciferase biochemical, luminescence, 10 min; 0 = ATP-free wells, 1 = DMSO control;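 active means luciferase activation factor, scaled between plate controls, of at least 2 with compound at 10 µM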
Target sequence (P08659 whole entry, looked up): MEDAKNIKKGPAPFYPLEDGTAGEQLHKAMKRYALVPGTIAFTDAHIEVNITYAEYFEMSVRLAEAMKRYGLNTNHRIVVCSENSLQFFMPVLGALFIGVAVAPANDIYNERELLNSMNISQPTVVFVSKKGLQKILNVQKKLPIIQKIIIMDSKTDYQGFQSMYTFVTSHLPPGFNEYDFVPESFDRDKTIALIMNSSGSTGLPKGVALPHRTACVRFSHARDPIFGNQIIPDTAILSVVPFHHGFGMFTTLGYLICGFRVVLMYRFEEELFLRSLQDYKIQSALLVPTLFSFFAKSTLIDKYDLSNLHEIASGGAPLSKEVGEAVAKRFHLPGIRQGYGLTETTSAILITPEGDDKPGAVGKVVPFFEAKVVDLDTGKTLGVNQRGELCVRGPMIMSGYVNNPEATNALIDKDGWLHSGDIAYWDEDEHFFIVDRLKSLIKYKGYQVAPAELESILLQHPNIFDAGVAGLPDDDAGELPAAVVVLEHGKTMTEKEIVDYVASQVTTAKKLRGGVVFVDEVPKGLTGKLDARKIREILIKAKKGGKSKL
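assay system = Luciferase/luciferin detection reagent, cell-free biochemical luciferase assay | also added = ATP substrate | times = 10 min post-reagent at room temperature | measured by = luminescence from luciferase reaction | measure = luciferase activation, seen as luminescence increase over controls | benchmarks = low control with PBS replacing ATP, high control enzyme plus ATP without compound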
Platelet DG rel – platelet dense granule release activity; inhibition, %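 (compounds screened at 7.5 µM in platelet-rich plasma)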; AID 1663; human platelet-rich plasma, SFLLRN dense granule ATP release, luminescence; 300,000 tested, 0.22% active;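 active means mean replicate score, as percent of positive control, at or above 50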
TRAIL sens C8 – sensitizes caspase-8 expressing cells to TRAIL. 360,000 tested, 1% active. NB7+C8 cells + TRAIL, ATPlite viability luminescence. inhibition (viability loss, TRAIL sensitization), % at 10 µM;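 active means compounds causing at least 50% loss of cell viability in the single-dose screen, relative to plate controls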
PPC-1+TRAIL kill – PPC-1 cancer cell killing with TRAIL present; PPC-1 cells + TRAIL, ATPLite viability luminescence; 220,000 tested, 0.41% active; cell killing (% activity), % at 4 µM or 5 µM;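 active means cell killing above 50% in the first pass at 4 µM, then a duplicate retest at 5 µM averaging 50% or more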;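 further: plate controls were cells with TRAIL plus DMSO for no effect and medium-only wells lacking cells for full effect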
FLuc inhib CS – counter-screen for luciferase assay inhibitors: firefly luciferase inhibition | P08659 | 200,000 tested, 1.5% active | ATPLite firefly luciferase biochemical luminescence, 10 min | inhibition, % at 10 µM;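 active means inhibition above about 50% when tested at 10 µM, limit read from the data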
Active calls of the source: *; / = no result shown.

SMILES	FLuc act counter	Platelet DG rel	TRAIL sens C8	PPC-1+TRAIL kill	FLuc inhib CS
CC1=NC(=O)C(N=Nc2cccc(C(=O)O)c2)N1c1ccccc1 (stereo not drawn)	0.5	8	3	20	54*
O=[N+]([O-])c1ccc(/C=N/Nc2ccccn2)cc1	/	1	1	/	/
O=C1NC[C@H](CCCCN2CCN(Cc3ccccc3)C(=O)C2=O)N(CCc2ccccc2)C1=O	/	/	-1	/	/
Cc1ccc(S(=O)(=O)N2C[C@H]3C(=O)C[C@@H](c4ccccc4)N(S(=O)(=O)c4ccc(C)cc4)[C@H]3C[C@H]2c2ccccc2F)cc1	/	/	9	/	/
O=C(NC1CCCC1)C(C1CC1)n1c(C2CC2)nc2ccccc21 (stereo not drawn)	/	/	-9	/	/
O=C1N(c2ccccc2)CCN1c1ccccc1	/	0	64*	/	/
NC(=O)c1ccc(NC(=O)Cc2cccs2)cc1	/	17	0	/	/
CCCCCCCNC(=O)C1(CC2CC(c3ccc(Cl)cc3)=NO2)CCN(C(=O)Cc2ccc(F)cc2)CC1 (stereo not drawn)	/	-3	22	/	/
NC(=O)CSc1nc(C2CC2)nc2sc3c(c12)CCCC3	0.5	2	29	36	52*
COc1ccc(CCN2CC(C(=O)NCCCc3ccncc3)CCC2=O)cc1 (stereo not drawn)	/	/	10	/	/
Cc1ccn2cc(C(=O)Nc3ccc4c(c3)OCCO4)nc2c1	0.3	-10	62*	43	73*
CCCCCCCNC(=O)C1(CC2CC(c3cccc(Br)c3)=NO2)CCNCC1 (stereo not drawn)	/	-7	87*	/	/
COc1cc(Cn2c3ccc(NC(=S)NCc4ccc(C)cc4)cc3c(=O)n2C)ccc1F	/	/	9	/	/
COc1ccc2c(c1)N(C)/C(=C/c1cccc[n+]1C)S2	/	0	17	/	/
O=C(N/N=C\c1cccc(OC(=O)c2ccco2)c1)c1ccc2c(c1)OCO2	0.3	-2	86*	53*	70*
Cc1ccc2c(c1)COc1c3ccc(C(=O)NCCO)cc3nn1-2	/	-1	32	23	/
CN(C)c1ncnc2c1ncn2[C@H]1CN(C2CCCC2)C[C@@H](CO)O1	/	/	-10	/	/
CC1OC(CCc2cccc(Cl)c2)Cc2[nH]c(=S)[nH]c(=O)c21 (stereo not drawn)	/	/	5	/	/
O=C(c1[nH]c(C(F)(F)F)nc1-c1ccccc1)N1CCN(C/C=C/c2ccccc2)CC1	/	/	-6	/	/
COc1ccc(-c2cc(-c3ccccc3)c(C#N)c(S(C)(=O)=O)n2)cc1	1.1	1	78*	47	-8
Cc1ccsc1/C=N\NC(=O)c1ccc2c(c1)OCO2	0.2	0	48	29	77*
Cc1ccc(C)c(C(O)c2ncc(-c3cccc(F)c3)[nH]2)c1 (stereo not drawn)	/	/	-5	/	/
CCCn1nnc(NC(=O)c2ccc(OC)cc2)n1	0.9	0	7	8	13
Cc1ccc2nc(-c3ccc4c(c3)OCCO4)cc(C(=O)O)c2c1	0.3	2	42	34	74*
CCCCNC(=O)C1(C)CCCCN1C(=O)c1ccc2c(c1)CCO2 (stereo not drawn)	/	/	-9	/	/
SMILES	FLuc act counter	Platelet DG rel	TRAIL sens C8	PPC-1+TRAIL kill	FLuc inhib CS
O=C(NNC1=NS(=O)(=O)c2ccccc21)c1ccc([N+](=O)[O-])cc1	/	-1	61*	/	/
Cn1cnc([N+](=O)[O-])c1Sc1ccncn1	/	/	0	/	/
O=c1[nH]c2ccccc2nc1/C=C/c1ccccc1	0.4	4	34	18	60*
C=CCn1c(SCC(=O)NC(=O)NC)nnc1C1CCCCC1	1	15	7	4	-3
CCc1ccc(C2=NNC(=Nc3cccc(S(=O)(=O)N(C)C)c3)SC2)cc1	1	-3	71*	2	-2
COc1ccccc1Cc1c(-c2cccc(Br)c2)nc2c(C)cc(Br)cn12	/	/	9	/	/
C/C(=N/OC(=O)c1ccc(F)cc1)c1ccc(C)cc1	0.3	0	-3	15	70*
CCc1nnc(NS(=O)(=O)c2ccc(N=Cc3c(C)[nH]n(-c4ccc(C)c(C)c4)c3=O)cc2)s1	0.3	14	56*	44	66*
CN(C)CCNc1nc(Oc2ccccc2)c2sccc2n1	/	/	2	/	/
Cc1cc(/C=C2/C(=O)NN(c3ccccc3)C2=O)c(C)n1-c1ccc(O)cc1	0	5	88*	79*	95*
Cc1cccc(-n2ncc3c(N4CCCC4)ncnc32)c1	0.1	6	80*	44	87*
CO[C@H]1CN(C)C(=O)c2cc(NC(=O)C3CCCC3)ccc2OC[C@@H](C)NC[C@H]1C	/	/	8	/	/
COc1ccc(CS(=O)(=O)/C(Cl)=C(/Cl)C(=O)Nc2ccc(OC)nc2)cc1	1	1	90*	16	-4
CCN1/C(=C/c2cccc[n+]2C)Sc2ccc(OC)cc21	/	-2	54*	/	/
Cc1cc(C)nc(Nc2nc(C(N)Cc3ccc(C(F)(F)F)cc3)cs2)n1 (stereo not drawn)	/	/	39	/	/
CC(=O)Nc1cncc(-c2cnn(CC(C)C)c2)n1	/	/	-9	/	/
CC1(C(=O)NCCC(F)(F)F)Cc2c(-c3ccccc3)ccnc2O1 (stereo not drawn)	/	/	14	/	/
O=C(CN1CCN(C(=O)c2ccco2)CC1)Nc1cc(S(=O)(=O)N2CCCC2)ccc1Cl	/	/	9	/	/
COC(=O)[C@@]12C[C@@H](CC(=O)NCc3ccc(C)o3)C(=O)N(CCc3ccc(OC)c(OC)c3)C1=CCC(C)(C)C2	/	/	5	/	/
CSCCC(C(=O)Nc1c(C)cccc1C)n1c(-c2ccc(C(F)(F)F)cc2)nc2ccccc21 (stereo not drawn)	/	/	-1	/	/
C[C@H](CO)N1C[C@H](C)[C@H](CN(C)S(=O)(=O)c2ccccc2F)OCc2cnnn2CCCC1=O	/	/	7	/	/
O=C(NCC1CC1)C1Cc2c(-c3ccc4c(c3)OCO4)ccnc2O1 (stereo not drawn)	/	/	2	/	/
O=C(O)CCCC(=O)N1CCc2cc(S(=O)(=O)N3CCc4ccccc43)ccc21	1	-91	7	8	-4
Cc1ccccc1C(=O)O/N=C(\N)c1ccc([N+](=O)[O-])cc1	/	-13	-15	/	/
COc1ccc(/C=C2\SC(=N)N(c3nccs3)C2=O)cc1OC	0.2	-3	36	29	77*
SMILES	FLuc act counter	Platelet DG rel	TRAIL sens C8	PPC-1+TRAIL kill	FLuc inhib CS
CN(C)CCNC(=O)c1cccc(-c2cccc3nncn23)c1	/	/	-8	/	/
Cc1cc(/C=C2\SC(N)=NC2=O)c(C)n1-c1ccccc1	0.2	11	42	39	83*
NNC(=O)c1cn2ccccc2n1	1	0	-7	28	-3
Nc1ccc(-c2ncc(-c3ccccc3)o2)cc1	/	18	52*	/	/
COc1ccc(-c2cc3ccccc3cn2)cc1	/	/	55*	/	/
Cc1cc(C)c2c(N)c(-c3nc4ccccc4[nH]3)sc2n1	1.1	-1	-2	-1	-10
COc1ccc(-c2cc3ccc(OC)cc3cn2)cc1	/	/	77*	/	/
CCOc1ccc(C2NCCc3cc(OC)c(OC)cc32)cc1OC (stereo not drawn)	/	/	-18	/	/
N/N=C(\Cc1cscn1)c1ccc(O)cc1O	/	57*	-4	-9	/
CC1C(=O)N(Cc2cn(Cc3ccco3)nn2)CCS(=O)(=O)N1Cc1ccc(-c2cccc(N(C)C)c2)cc1 (stereo not drawn)	/	/	-5	/	/
CC1(C)OC2CC3C4CCC5=CC(=O)C=CC5(C)C4(F)C(O)CC3(C)C2(C(=O)CO)O1 (stereo not drawn)	/	/	12	/	/
COc1ccc(C(c2nnnn2Cc2ccccc2)N2CCN(c3nc4ccccc4s3)CC2)cc1 (stereo not drawn)	1.1	2	7	-5	-15
